Active and inactive are the calls of the source. The rule behind the calls is not given here.
target: T1, Alpha-2A adrenergic receptor (Homo sapiens, UniProt P08913); assay: Displacement of [3H]RX821002 from human alpha2A adrenoceptor expressed in CHO cells; assay type: cell-based; conditions: not given
T1 sequence (P08913 whole entry): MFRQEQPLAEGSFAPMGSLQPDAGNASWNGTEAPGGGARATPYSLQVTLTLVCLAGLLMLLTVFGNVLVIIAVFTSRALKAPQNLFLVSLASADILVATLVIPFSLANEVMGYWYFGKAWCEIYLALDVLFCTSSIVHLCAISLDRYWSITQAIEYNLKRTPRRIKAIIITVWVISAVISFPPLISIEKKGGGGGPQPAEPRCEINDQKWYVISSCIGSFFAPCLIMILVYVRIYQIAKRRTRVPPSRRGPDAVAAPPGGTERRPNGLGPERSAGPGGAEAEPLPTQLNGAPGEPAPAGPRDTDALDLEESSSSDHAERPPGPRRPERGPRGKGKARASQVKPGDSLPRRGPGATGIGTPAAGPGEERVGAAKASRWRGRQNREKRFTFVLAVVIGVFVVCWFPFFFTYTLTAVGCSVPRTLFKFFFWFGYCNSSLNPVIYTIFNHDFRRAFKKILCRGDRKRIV
Procedure, shortened: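 Crude membranes from CHO cells expressing human α2A-AR were incubated in Tris-Mg buffer (50 mM Tris-HCl, 0.5 mM MgCl₂, pH 7.5). Ki came from one- or two-site nonlinear regression and is given as pKi.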

SMILES | Ki
CC(Oc1ccccc1C1CC1)C1=NCCN1 (racemic) | 0.0229 µM
C[C@@H](Oc1ccccc1-c1ccsc1)C1=NCCN1 | 0.166 µM
C[C@@H](Oc1ccccc1-c1cccc(O)c1)C1=NCCN1 | 0.0398 µM

target: T1, Alpha-2A adrenergic receptor; assay: Agonist activity at human alpha2A adrenoceptor expressed in CHO cells assessed as induction of extracellular acidification by microphysiometry; assay type: functional, cell-based; conditions: not given
Procedure, shortened: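 CHO cells stably expressing human α2A-AR were seeded at 3 × 10⁵ cells/cup and held 24 h at 37 °C under 5% CO₂. They were then perfused at 100 μL/min with bicarbonate-free DMEM containing glutamine and NaCl. Agonist exposure lasted 4 min, with 30 min washes between exposures.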

SMILES | EC50
C[C@@H](Oc1ccccc1-c1ccsc1)C1=NCCN1 | 3.16 µM

target: T2, Alpha-2A adrenergic receptor (Homo sapiens) (UniProt P08913); assay: Antagonist activity at human alpha2A adrenoceptor expressed in CHO cells assessed as effect on agonist-induced extracellular acidification by microphysiometry; assay type: functional, cell-based; conditions: not given
T2 sequence (whole entry): T1 sequence (P08913 whole entry)
Procedure, shortened: (§1)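 CHO cells stably expressing one human α2-AR subtype were run on the Cytosensor microphysiometer with bicarbonate-free DMEM perfusion. […] Kb = M/(concentration ratio − 1), where the ratio is EC50 with antagonist over EC50 without. Reported as pKb, mean ± SEM of 3–6 experiments.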

SMILES | pKb
C=CCc1ccccc1O[C@H](C)C1=NCCN1 | 7.4
C[C@H](Oc1ccccc1-c1cccc([N+](=O)[O-])c1)C1=NCCN1 | 7.35
CC(Oc1ccccc1C1CC1)C1=NCCN1 (racemic) | 7
C[C@@H](Oc1ccccc1-c1cccc(O)c1)C1=NCCN1 | 6.4

target: T3, Alpha-2B adrenergic receptor (Homo sapiens, UniProt P18089); assay: Displacement of [3H]RX821002 from human alpha2B adrenoceptor expressed in CHO cells; assay type: cell-based; conditions: not given
T3 sequence (P18089 whole entry): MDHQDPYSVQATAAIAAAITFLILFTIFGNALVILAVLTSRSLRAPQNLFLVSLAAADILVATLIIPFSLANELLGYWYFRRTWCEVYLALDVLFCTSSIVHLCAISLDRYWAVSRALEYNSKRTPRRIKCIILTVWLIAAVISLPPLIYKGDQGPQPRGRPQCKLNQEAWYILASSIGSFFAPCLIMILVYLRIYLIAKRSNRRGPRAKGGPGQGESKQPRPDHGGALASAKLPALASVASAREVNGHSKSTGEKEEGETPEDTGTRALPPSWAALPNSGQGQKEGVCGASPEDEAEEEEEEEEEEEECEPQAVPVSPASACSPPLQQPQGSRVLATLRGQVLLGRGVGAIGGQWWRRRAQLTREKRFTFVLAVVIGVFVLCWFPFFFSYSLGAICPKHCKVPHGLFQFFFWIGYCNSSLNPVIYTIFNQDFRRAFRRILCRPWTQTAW
Procedure, shortened: (§2)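 Buffer was Tris-Mg (50 mM Tris-HCl, 0.5 mM MgCl2, pH 7.5), competitor 10^-9 to 10^-4 M, 30 min at room temperature. Bound ligand was filtered and counted. Ki by nonlinear one- or two-site fit, reported as pKi.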

SMILES | Ki
C=CCc1ccccc1O[C@H](C)C1=NCCN1 | 0.562 µM
CC(Oc1ccccc1C1CC1)C1=NCCN1 (racemic) | 0.309 µM
C[C@@H](Oc1ccccc1-c1ccsc1)C1=NCCN1 | 0.708 µM
C[C@@H](Oc1ccccc1-c1cccc(O)c1)C1=NCCN1 | 0.316 µM

target: T3, Alpha-2B adrenergic receptor; assay: Agonist activity at human alpha2B adrenoceptor expressed in CHO cells assessed as induction of extracellular acidification by microphysiometry; conditions: not given

SMILES | EC50
CC(Oc1ccccc1C1CC1)C1=NCCN1 (racemic) | 3.16 µM

target: T4, Alpha-2B adrenergic receptor (Homo sapiens) (UniProt P18089); assay: Antagonist activity at human alpha2B adrenoceptor expressed in CHO cells assessed as effect on agonist-induced extracellular acidification by microphysiometry; assay type: functional, cell-based; conditions: not given; procedure, shortened: as §1
T4 sequence (whole entry): T3 sequence (P18089 whole entry)

SMILES | pKb
C[C@H](Oc1ccccc1-c1cccc([N+](=O)[O-])c1)C1=NCCN1 | 5.93
C[C@@H](Oc1ccccc1-c1cccc(O)c1)C1=NCCN1 | 5.67

target: T5, Alpha-2C adrenergic receptor (Homo sapiens, UniProt P18825); assay: Displacement of [3H]RX821002 from human Alpha-2C adrenoceptor expressed in CHO cells; assay type: cell-based; conditions: not given; procedure, shortened: as §2
T5 sequence (P18825 whole entry): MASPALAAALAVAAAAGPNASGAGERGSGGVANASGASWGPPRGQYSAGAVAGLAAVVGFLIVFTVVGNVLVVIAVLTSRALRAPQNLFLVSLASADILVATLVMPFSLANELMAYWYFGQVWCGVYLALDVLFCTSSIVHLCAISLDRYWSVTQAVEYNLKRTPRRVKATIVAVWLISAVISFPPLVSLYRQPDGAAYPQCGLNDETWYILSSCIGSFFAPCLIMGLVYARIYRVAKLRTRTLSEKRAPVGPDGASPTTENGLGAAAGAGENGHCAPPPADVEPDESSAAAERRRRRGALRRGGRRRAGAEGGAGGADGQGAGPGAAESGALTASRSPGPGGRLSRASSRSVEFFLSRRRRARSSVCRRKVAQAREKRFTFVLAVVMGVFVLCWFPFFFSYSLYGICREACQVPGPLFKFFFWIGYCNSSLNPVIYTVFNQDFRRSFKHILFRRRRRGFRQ

SMILES | Ki
C=CCc1ccccc1O[C@H](C)C1=NCCN1 | 0.178 µM
CC(Oc1ccccc1C1CC1)C1=NCCN1 (racemic) | 0.0794 µM
C[C@@H](Oc1ccccc1-c1ccsc1)C1=NCCN1 | 0.316 µM
C[C@@H](Oc1ccccc1-c1cccc(O)c1)C1=NCCN1 | 0.0316 µM

target: T5, Alpha-2C adrenergic receptor; assay: Agonist activity at human Alpha-2C adrenoceptor expressed in CHO cells assessed as induction of extracellular acidification by microphysiometry; assay type: functional, cell-based; conditions: not given
Procedure, shortened: (§3)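 Cytosensor microphysiometry on CHO cells stably expressing one human α2-AR subtype, seeded at 3 × 10⁵ cells/cup and grown 24 h at 37 °C. Cells were perfused with bicarbonate-free DMEM and exposed to agonist for 4 min, with 30 min washes between exposures. The read-out is the change in acidification rate: peak after agonist minus the mean of three prior readings. Mean ± SEM, 3–6 experiments.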

SMILES | EC50
C=CCc1ccccc1O[C@H](C)C1=NCCN1 | 0.186 µM
CC(Oc1ccccc1C1CC1)C1=NCCN1 (racemic) | 0.0398 µM
C[C@@H](Oc1ccccc1-c1ccsc1)C1=NCCN1 | 0.1 µM
C[C@@H](Oc1ccccc1-c1cccc(O)c1)C1=NCCN1 | 0.0251 µM

target: T6, Alpha-2C adrenergic receptor (Homo sapiens) (UniProt P18825); assay: Agonist activity at human Alpha-2C adrenoceptor expressed in CHO cells assessed as induction of extracellular acidification by microphysiometry relative to (-)noradrenaline; assay type: functional, cell-based; conditions: not given
T6 sequence (whole entry): T5 sequence (P18825 whole entry)
Procedure, shortened: as §3, with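 “readings. […]” for “readings.”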

SMILES | Intrinsic activity
C=CCc1ccccc1O[C@H](C)C1=NCCN1 | 0.5
C[C@H](Oc1ccccc1-c1cccc([N+](=O)[O-])c1)C1=NCCN1 | 0.45
CC(Oc1ccccc1C1CC1)C1=NCCN1 (racemic) | 0.9
C[C@@H](Oc1ccccc1-c1ccsc1)C1=NCCN1 | 0.7
C[C@@H](Oc1ccccc1-c1cccc(O)c1)C1=NCCN1 | 1

test system: Mus musculus; assay: Enhancement of morphine-induced analgesic effect in CD1 mouse at 0.05 mg/kg, ip administered 15 mins before morphine dosing measured 30 to 240 mins post morphine challenge by radiant heat tail flick test; assay type: functional, organism-based; parameters: dose 0.05 mg/kg; conditions: not given
Procedure, shortened: (§4)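 Male CD-1 mice (25–35 g) received test agent 0.05 mg/kg ip or vehicle 15 min before morphine 5 mg/kg sc. Radiant-heat tail-flick to the lower third of the tail; baseline latency (2–3 s) is the mean of two trials. Latencies were read at 30, 60, 90, 120 and 240 min and expressed as %MPE. 7–8 mice per group, mean ± SEM.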

SMILES | Activity
C=CCc1ccccc1O[C@H](C)C1=NCCN1 | Active

test system: Mus musculus; assay: Analgesic effect in CD1 mouse at 0.05 mg/kg, ip by radiant heat tail flick test; assay type: functional, organism-based; parameters: dose 0.05 mg/kg; conditions: not given; procedure, shortened: as §4

SMILES | Activity
C=CCc1ccccc1O[C@H](C)C1=NCCN1 | inactive

test system: Mus musculus; assay: Enhancement of morphine-induced analgesic effect in CD1 mouse at 0.05 mg/kg, ip administered 15 mins before morphine dosing measured 30 to 240 mins post morphine challenge in presence of Alpha-2C adrenergic receptor antagonist yohimbine by radiant heat tail flick test; assay type: functional, organism-based; parameters: dose 0.05 mg/kg; conditions: not given
Procedure, shortened: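 Male CD-1 mice got yohimbine 1.250 mg/kg ip 15 min before test agent (0.05 mg/kg ip). Test agent was given 15 min before morphine 5 mg/kg sc. Radiant-heat tail-flick latency was read 30–240 min after morphine and expressed as %MPE.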

SMILES | Activity
C=CCc1ccccc1O[C@H](C)C1=NCCN1 | inactive

test system: Mus musculus; assay: Reduction in morphine tolerance acquisition in CD1 mouse assessed as morphine analgesic effect incidence at 0.05 mg/kg, ip administered as single dose 15 mins before last morphine dosing on test day post morphine challenge by radiant heat tail flick test; assay type: functional; conditions: not given
Procedure, shortened: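 Tolerance was induced in male CD-1 mice with morphine 10 mg/kg sc twice daily at 12 h intervals for 5 days. On day 5, test agent 0.05 mg/kg ip was given once, 15 min before the last morphine injection. Tail-flick antinociception was read 30 min after that injection and expressed as %MPE, with day 1 vs day 5 compared.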

SMILES | Activity
C=CCc1ccccc1O[C@H](C)C1=NCCN1 | inactive

test system: Mus musculus; assay: Reduction in morphine dependence expression in CD1 mouse assessed as decrease in expression of naloxone-precipitated withdrawal syndrome at 0.05 mg/kg, ip administered as single dose […] on test day post morphine challenge […]; assay type: functional, organism-based; parameters: dose 0.05 mg/kg; conditions: not given

SMILES | Activity
C=CCc1ccccc1O[C@H](C)C1=NCCN1 | Active

test system: Mus musculus; assay: Toxicity in CD1 mouse assessed as effect on sleep duration at 0.05 mg/kg, ip by pentobarbital sodium induced sleep time assay; assay type: organism-based; parameters: dose 0.05 mg/kg, route intraperitoneal; conditions: in vivo
Procedure, shortened: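 Male CD-1 mice (n = 10 per group) were given test agent 0.05 mg/kg or vehicle, then sodium pentobarbital 50 mg/kg ip 15 min later. Sleep duration, the time from loss to regain of the righting reflex, was recorded in seconds. Mean ± SEM.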

SMILES | Activity
C=CCc1ccccc1O[C@H](C)C1=NCCN1 | Non-toxic

test system: Mus musculus; assay: Reduction in morphine tolerance acquisition in CD1 mouse assessed as morphine analgesic effect incidence at 0.05 mg/kg, ip bid administered 15 mins before last morphine dosing by radiant heat tail flick test; assay type: functional, organism-based; parameters: dose 0.05 mg/kg; conditions: not given

SMILES | Activity
C=CCc1ccccc1O[C@H](C)C1=NCCN1 | Active

test system: Mus musculus; assay: Reduction in morphine dependence expression in CD1 mouse assessed as decrease in expression of naloxone-precipitated withdrawal syndrome at 0.05 mg/kg, ip bid administered 15 mins before last morphine dosing […]; assay type: functional, organism-based; parameters: dose 0.05 mg/kg; conditions: not given
Procedure, shortened: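 In male CD-1 mice, morphine 10 mg/kg sc was given twice daily at 12 h intervals for 6 days, with test agent 0.05 mg/kg ip 15 min before each morphine dose. Jumping was counted, and somatic signs were scored as the sum of rearing, forepaw tremor and teeth chatter. Blind observers; mean ± SEM.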

SMILES | Activity
C=CCc1ccccc1O[C@H](C)C1=NCCN1 | Active

target: T4, Alpha-2B adrenergic receptor (Homo sapiens); conditions: CHO

SMILES | pEC50
C=CCc1ccccc1O[C@H](C)C1=NCCN1 | inactive
C[C@@H](Oc1ccccc1-c1ccsc1)C1=NCCN1 | inactive
